Tests used:
[1] = Lipophilicity, LogD at pH 7.4; assay type: physicochemical; details: buffer
In short: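 Partition measured between 1-octanol and water at pH 7.4.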

[2] = Cmax in male rat at 1 mg/kg, iv and po; assay type: ADME, organism-based; design: dose 1 mg/kg, route oral; details: in vivo
In short: (§1)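 Jugular-vein-cannulated rats got 1 mg/kg iv (tail vein) or po (gavage). Blood (0.2 mL) was drawn via the catheter into heparin tubes up to 24 h post-dose. Plasma was acidified with phosphoric acid and frozen, then extracted on C18 cartridges. Samples were quantified by LC-MS-MS with positive-ion MRM. Values are mean ± SD of three animals.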

Rattus norvegicus [3] = assay: Volume of distribution in male rat at 1 mg/kg, iv and po; assay type: ADME, organism-based; design: dose 1 mg/kg, route oral; details: in vivo; in short: as §1
[4] = Tmax in male rat at 1 mg/kg, iv and po; assay type: ADME, organism-based; design: dose 1 mg/kg, route oral; details: in vivo; in short: as §1
[5] = Oral bioavailability in male rat at 1 mg/kg, iv and po; assay type: ADME, organism-based; details: in vivo; in short: as §1
[6] = Half life in male rat at 1 mg/kg, iv and po; assay type: ADME, organism-based; design: dose 1 mg/kg, route oral; details: in vivo; in short: as §1
[7] = molecular target: T1, Endothelin-converting enzyme 1 (Homo sapiens, UniProt P42892); assay: Inhibition of human ECE1
T1 sequence (P42892 whole entry): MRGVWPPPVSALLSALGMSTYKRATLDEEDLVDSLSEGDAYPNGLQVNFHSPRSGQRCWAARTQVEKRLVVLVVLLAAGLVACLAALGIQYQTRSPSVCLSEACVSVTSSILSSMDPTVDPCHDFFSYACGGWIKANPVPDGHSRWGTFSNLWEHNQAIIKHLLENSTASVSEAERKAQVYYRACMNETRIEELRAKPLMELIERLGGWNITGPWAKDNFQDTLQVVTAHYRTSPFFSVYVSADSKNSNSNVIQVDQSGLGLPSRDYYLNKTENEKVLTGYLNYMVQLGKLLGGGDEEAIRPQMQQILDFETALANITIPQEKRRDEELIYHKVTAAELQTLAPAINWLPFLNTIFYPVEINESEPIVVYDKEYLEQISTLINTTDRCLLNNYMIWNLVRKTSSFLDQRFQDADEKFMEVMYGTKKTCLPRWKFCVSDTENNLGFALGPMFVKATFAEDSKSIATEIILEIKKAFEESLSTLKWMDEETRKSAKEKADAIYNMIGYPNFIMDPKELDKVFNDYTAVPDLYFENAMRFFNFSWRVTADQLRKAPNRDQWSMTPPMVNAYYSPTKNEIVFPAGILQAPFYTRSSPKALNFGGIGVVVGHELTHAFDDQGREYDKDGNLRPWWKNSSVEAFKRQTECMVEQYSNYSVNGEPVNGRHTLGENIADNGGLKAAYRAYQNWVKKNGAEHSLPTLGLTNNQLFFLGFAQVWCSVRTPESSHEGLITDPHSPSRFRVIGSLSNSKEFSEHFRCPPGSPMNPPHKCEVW
In short: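 Enzyme: recombinant human ECE-1 extracellular domain (aa 73-753), taken from the media of transiently transfected CHO cells. Assay in 100 mM HEPES-KOH pH 7.0/1% DMSO with 1 µM big ET-1, 1 h at 37 °C. Stopped with an equal volume of 10 mM EDTA. ET-1 formed was read by ELISA, with enzyme diluted to give OD ≈1.0. Inhibitors were tested at a range of concentrations as % inhibition.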

[8] = Percent of unbound ligand in female rat at 1 mg/kg, iv and po; assay type: ADME, organism-based; design: dose 1 mg/kg, route oral; details: in vivo
In short: (§2)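 Fraction unbound in rat plasma was measured at 1 µg/mL by equilibrium dialysis against isotonic Krebs-Ringer bicarbonate buffer, pH 7.4.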

Rattus norvegicus [9] = assay: Volume of distribution in female rat at 1 mg/kg, iv and po; assay type: ADME, organism-based; design: dose 1 mg/kg, route oral; details: in vivo; in short: as §1
[10] = Half life in female rat at 1 mg/kg, iv and po; assay type: ADME, organism-based; design: dose 1 mg/kg, route oral; details: in vivo; in short: as §1
Neprilysin [11] = molecular target: T2, Neprilysin (Oryctolagus cuniculus, UniProt P08049); assay: Inhibition of rabbit NEP
T2 sequence (P08049 whole entry): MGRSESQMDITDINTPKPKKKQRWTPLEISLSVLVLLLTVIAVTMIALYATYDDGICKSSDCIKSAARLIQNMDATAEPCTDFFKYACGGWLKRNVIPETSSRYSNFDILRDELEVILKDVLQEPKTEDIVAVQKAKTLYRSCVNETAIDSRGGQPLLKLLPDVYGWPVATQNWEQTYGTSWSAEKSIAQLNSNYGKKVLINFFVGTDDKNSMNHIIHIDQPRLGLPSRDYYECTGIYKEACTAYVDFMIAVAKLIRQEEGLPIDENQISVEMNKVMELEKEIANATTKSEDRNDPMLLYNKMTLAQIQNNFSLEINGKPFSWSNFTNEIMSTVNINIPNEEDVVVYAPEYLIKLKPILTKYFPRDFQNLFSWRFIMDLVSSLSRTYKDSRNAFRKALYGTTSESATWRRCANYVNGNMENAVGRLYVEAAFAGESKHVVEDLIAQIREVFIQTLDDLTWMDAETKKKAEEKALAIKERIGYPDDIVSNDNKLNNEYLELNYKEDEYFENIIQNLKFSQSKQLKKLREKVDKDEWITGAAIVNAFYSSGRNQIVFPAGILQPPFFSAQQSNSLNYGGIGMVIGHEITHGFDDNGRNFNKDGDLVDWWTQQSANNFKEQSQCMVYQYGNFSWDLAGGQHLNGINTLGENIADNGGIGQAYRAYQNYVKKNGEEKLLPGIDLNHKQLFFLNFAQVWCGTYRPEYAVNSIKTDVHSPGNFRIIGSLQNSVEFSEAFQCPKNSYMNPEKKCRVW
In short: (§3)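 Fluorogenic substrate o-aminobenzoyl-D-Arg-Arg-Leu-ethylenediamine-2,4-dinitrophenyl in 50 mM Tris·Cl pH 7.4 (inhibitor dilutions with 4% DMSO). Enzyme was diluted to ≤10% conversion; incubation 1 h at 37 °C, stopped with phosphoramidon. 10-point half-log dilution series, duplicate points.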

Neprilysin [12] = molecular target: T3, Neprilysin (Rattus norvegicus, UniProt P07861); assay: Inhibition of rat NEP; in short: as §3
T3 sequence (P07861 whole entry): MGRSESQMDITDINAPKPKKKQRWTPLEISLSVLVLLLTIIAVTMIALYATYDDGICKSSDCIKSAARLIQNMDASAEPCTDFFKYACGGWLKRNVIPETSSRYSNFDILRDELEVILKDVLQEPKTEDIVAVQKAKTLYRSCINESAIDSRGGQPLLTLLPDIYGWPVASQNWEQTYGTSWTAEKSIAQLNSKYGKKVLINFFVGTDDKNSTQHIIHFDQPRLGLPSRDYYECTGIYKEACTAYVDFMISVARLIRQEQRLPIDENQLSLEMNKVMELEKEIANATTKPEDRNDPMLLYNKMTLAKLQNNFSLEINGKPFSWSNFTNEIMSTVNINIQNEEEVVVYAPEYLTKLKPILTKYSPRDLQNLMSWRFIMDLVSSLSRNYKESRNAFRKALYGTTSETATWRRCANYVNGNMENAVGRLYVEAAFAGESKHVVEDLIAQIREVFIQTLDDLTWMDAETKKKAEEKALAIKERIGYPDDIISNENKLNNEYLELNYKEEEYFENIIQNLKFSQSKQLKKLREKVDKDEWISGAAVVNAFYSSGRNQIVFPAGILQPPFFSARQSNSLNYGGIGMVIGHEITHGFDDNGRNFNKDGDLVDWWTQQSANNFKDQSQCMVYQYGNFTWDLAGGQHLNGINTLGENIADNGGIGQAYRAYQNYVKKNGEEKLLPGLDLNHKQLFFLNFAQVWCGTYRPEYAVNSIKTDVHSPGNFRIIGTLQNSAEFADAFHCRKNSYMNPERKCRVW

[13] = Stability in rat liver microsome; assay type: ADME; details: liver microsomes, read-out: Stability
[14] = Apparent permeability from apical to basolateral side of the Caco-2 cell membrane at pH 7.4 at 25 uM; assay type: ADME, cell-based; details: human, Caco-2, pH 7.4
[15] = Percent of unbound ligand in male rat at 1 mg/kg, iv and po; assay type: ADME, organism-based; design: dose 1 mg/kg, route oral; details: in vivo; in short: as §2
[16] = Cmax in female rat at 1 mg/kg, iv and po; assay type: ADME, organism-based; design: dose 1 mg/kg, route oral; details: in vivo; in short: as §1
[17] = Stability in human liver microsome at 1 uM in presence of 0.5 uM CYP; assay type: ADME; details: liver microsomes, read-out: Stability
In short: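 Substrate disappearance in human liver microsomes, 1 µM compound, 0.5 µM CYP.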

[18] = Oral bioavailability in female rat at 1 mg/kg, iv and po; assay type: ADME, organism-based; details: in vivo; in short: as §1
[19] = Tmax in female rat at 1 mg/kg, iv and po; assay type: ADME, organism-based; design: dose 1 mg/kg, route oral; details: in vivo; in short: as §1
[20] = Apparent permeability from basolateral to apical side of the Caco-2 cell membrane at pH 7.4 at 25 uM; assay type: ADME, cell-based; details: human, Caco-2, pH 7.4

logD [1]	Cmax [2]	Vdss (Rattus norvegicus [3])	Tmax [4]	bioavailability [5]	half-life [6]	IC50 [7]	Papp A→B at 25 µM [14]	half-life at 1 µM [17]	Papp B→A at 25 µM [20]	Structure (SMILES)	also measured
0.5										CCCC(CC1(C(=O)Nc2nnc(CC)s2)CCCC1)C(=O)O (racemic)	
1.1	311 ng/mL	3.9 L/kg	0.25 h	108%	2 h					CCCC(CC1(C(=O)NC2(CO)Cc3ccccc3C2)CCCC1)C(=O)O (racemic)	
						> 3 µM				CCC[C@@H](CC1(C(=O)Nc2nnc(CC)s2)CCCC1)C(=O)O	
	1180 ng/mL	0.4 L/kg	1 h	103%	1.7 h	> 3 µM	9 ×10⁻⁶ cm/s	> 2 h	14 ×10⁻⁶ cm/s	CCC[C@H](CC1(C(=O)Nc2nnc(CC)s2)CCCC1)C(=O)O	Fu [8]: 13%; Vdss (Rattus norvegicus [9]): 0.9 L/kg; half-life [10]: 2.1 h; IC50 (Neprilysin [11]): 0.0102 µM; IC50 (Neprilysin [12]): 0.0143 µM; half-life [13]: > 2 h; Fu [15]: 10.6%; Cmax [16]: 1460 ng/mL; bioavailability [18]: 131%; Tmax [19]: 1 h
						> 3 µM				CCC[C@@H](CC1(C(=O)NC2(CO)Cc3ccccc3C2)CCCC1)C(=O)O	
						> 3 µM	< 1 ×10⁻⁶ cm/s	> 2 h	2 ×10⁻⁶ cm/s	CCC[C@H](CC1(C(=O)Nc2nnc(C)s2)CCCC1)C(=O)O	
0.1										CCCC(CC1(C(=O)Nc2nnc(C)s2)CCCC1)C(=O)O (racemic)	
	233 ng/mL	4.7 L/kg	0.25 h	144%	1.5 h	> 3 µM	6 ×10⁻⁶ cm/s	1.03 h	10 ×10⁻⁶ cm/s	CCC[C@H](CC1(C(=O)NC2(CO)Cc3ccccc3C2)CCCC1)C(=O)O	half-life [13]: > 2 h; Fu [15]: 24.3%

— ChEMBL document CHEMBL1138065, “Novel selective inhibitors of neutral endopeptidase for the treatment of female sexual arousal disorder. Synthesis and activity of functionalized glutaramides” (J Med Chem, 2006)
